{"source": "ChEMBL document CHEMBL1949512", "about": "“RO4383596, an orally active KDR, FGFR, and PDGFR inhibitor: synthesis and biological evaluation” (Bioorg Med Chem, 2005)", "key": {"[1]": {"biological_target": "Protein kinase C delta type (Homo sapiens, UniProt Q05655)", "sequence (Q05655 whole entry)": "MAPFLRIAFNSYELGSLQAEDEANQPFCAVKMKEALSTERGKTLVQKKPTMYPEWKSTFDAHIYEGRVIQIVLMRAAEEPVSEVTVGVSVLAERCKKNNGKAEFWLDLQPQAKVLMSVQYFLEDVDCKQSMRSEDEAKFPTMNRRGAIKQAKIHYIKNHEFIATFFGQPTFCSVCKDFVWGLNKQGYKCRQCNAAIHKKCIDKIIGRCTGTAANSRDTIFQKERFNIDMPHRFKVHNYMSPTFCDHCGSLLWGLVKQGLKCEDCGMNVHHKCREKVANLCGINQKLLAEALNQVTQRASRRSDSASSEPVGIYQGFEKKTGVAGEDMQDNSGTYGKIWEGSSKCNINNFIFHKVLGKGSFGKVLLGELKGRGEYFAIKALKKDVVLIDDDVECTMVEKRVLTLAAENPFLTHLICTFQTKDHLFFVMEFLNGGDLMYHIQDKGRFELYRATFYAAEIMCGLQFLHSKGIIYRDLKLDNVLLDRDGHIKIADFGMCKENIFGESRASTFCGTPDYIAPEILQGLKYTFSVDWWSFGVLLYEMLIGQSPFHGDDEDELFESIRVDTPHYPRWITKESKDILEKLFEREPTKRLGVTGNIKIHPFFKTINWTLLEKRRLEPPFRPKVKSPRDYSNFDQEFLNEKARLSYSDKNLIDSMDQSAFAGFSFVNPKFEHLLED", "experiment": "Inhibition of PKCdelta by IMAP assay", "procedure,_shortened": "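IMAP fluorescence-polarization assay, in which phosphorylated fluorescent peptide substrates bind immobilized metal beads. Reactions ran at ATP three times Km.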"}, "[2]": {"experiment": "Tmax in athymic nude mouse at 50 mg/kg, po", "type": "ADME, organism-based", "design": "dose 50 mg/kg, route oral", "conditions": "in vivo", "procedure,_shortened": "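Athymic nude mice, single oral dose 50 mg/kg in 2% Klucel LF, 0.1% Tween 80 in water, 0.2 mL. Retro-orbital or terminal cardiac blood at 5, 15, 30 min and 1, 2, 4, 8, 16, 24 h; EDTA plasma by LC-MS/MS. Composite parameters; Tmax read from mean concentration–time profile.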"}, "[3]": {"test_system": "Mus musculus", "experiment": "Antiangiogenic activity in C57/BL6 mouse cornea assessed as inhibition of bFGF-induced angiogenesis at 100 mg/kg, po bid for 5 days by corneal pocket assay relative to control", "type": "functional", "conditions": "120 h", "procedure,_shortened": "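bFGF-impregnated pellets were implanted in corneas of female C57/BL6 mice aged 5–7 weeks. Oral dosing twice daily began the same day for 5 days. The neovascularized area was quantitated against vehicle-treated animals (2% Klucel LF, 0.1% Tween 80 in water).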"}}, "note": "pIC50: −log10 of the molar value."}
{"smiles": "COc1ccc(N2Cc3cnc(Nc4ccccc4)nc3N([C@@H]3CC[C@@H](O)C3)C2=O)cc1", "note": "(racemic)", "values": [{"measurement": "pIC50", "setting": "[1]", "value": "< 3.90"}, {"measurement": "Tmax", "setting": "[2]", "value": 15, "unit": "min"}, {"measurement": "inhibition in vivo at 100 mg/kg", "setting": "[3]", "value": 97, "unit": "%"}]}
